The species named for experiment [1] is Mus musculus. The experiment is described as follows: N-methyl-D-aspartate glutamate receptor antagonist activity of compound was demonstarted by the inhibition of NMDA-induced lethality in mouse. The format is functional. In outline:
(§1)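 CF-1 mice (22–28 g) were dosed retrobulbar with test agent or vehicle (0.9% saline, 5 mL/kg), 5 or 30 min before a bolus retrobulbar injection of NMDA (25 mg/kg) in saline into the other eye. The endpoint was prevention of death from seizures. ED50 came from at least three half-log doses with 10 mice per dose.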

The target in experiment [2] is Glutamate NMDA receptor. The experiment is described as follows: (§2) N-methyl-D-aspartate glutamate receptor antagonistic activity was assessed from the ability to displace [3H]CPP29,30 from rat cortical membranes. In outline: (§3)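 Crude synaptic membranes came from Long-Evans male rat forebrain (minus cerebellum and brainstem) and were treated with 0.01% Triton X-100 for 30 min at 37 °C, then washed. Membranes (200–400 µg protein/mL) were incubated with 10 nM [³H]CPP in 50 mM Tris-HCl, pH 7.6, for 15 min at 23 °C, in triplicate, and separated by centrifugation. Nonspecific binding was defined with 1 mM L-glutamate. IC50 came from a nonlinear fit of four or more concentrations.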

For experiment [3], the species on record is Mus musculus. The experiment is described as follows: N-methyl-D-aspartate glutamate receptor antagonist activity was measured as ataxia (the inability of the mice to cling to screen platform upon its inversion.). The format is functional. In outline: (§4)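 CF-1 mice (22–28 g) were dosed retrobulbarly with test agent or vehicle (0.9% saline, 5 mL/kg). Just before the NMDA challenge they were placed on an inverted screen. Ataxia was scored as failure to cling to the platform after inversion, and ED50 values were derived from dose-response data.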

The target in experiment [4] is Glutamate NMDA receptor. The experiment is described as follows: N-methyl-D-aspartate glutamate receptor antagonistic activity was assessed from the ability to inhibit glutamate-induced accumulation of [Ca2+] in cultured rat cortical neurons. The format is functional. In outline: (§5)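 Cortical neurons from E18 Sprague-Dawley rat fetuses were tested 14–16 days after plating. Cells were exposed for 30 min at 37 °C to 100 µM L-glutamate with ⁴⁵Ca²⁺ (2 µCi/mL) in Mg-free HBSS containing 1.4 mM CaCl₂ at pH 7.4, then washed and lysed for counting. Baseline uptake was subtracted. IC50 came from at least four half-log concentrations with six or more replicates each.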

Experiment [5] concerns the target T1, Glutamate NMDA receptor (Rattus norvegicus) (UniProt P35439+Q00959+Q00960+Q00961+Q62645+Q8VHN2+Q9R1M7). The experiment is described as follows: NMDA receptor antagonistic ability of 100 uM of compound was assessed from the ability to displace [3H]CPP29,30 from rat cortical membranes. The format is cell membranes. To be noted: Membrane.
The target of experiment [6] is Glutamate NMDA receptor. The experiment is described as follows: NMDA receptor antagonistic activity was assessed from the ability to displace [3H]CPP29,30 from rat cortical membranes. An outline of the steps:
as §3

Experiment [7] concerns Mus musculus. The experiment is described as follows: Compound was tested in vivo for the maximum dose that protects from NMDA-induced death in mice; Inactive. The format is functional. An outline of the steps: (§6)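 CF-1 mice (22–28 g) got the test agent by retrobulbar iv injection in 0.9% saline (5 mL/kg), then NMDA 25 mg/kg retrobulbar iv 5 or 30 min later. Doses were tested up to 30 mg/kg, scoring protection from lethal seizures.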

The target of experiment [8] is T1, Glutamate NMDA receptor (Rattus norvegicus). The experiment is described as follows: N-methyl-D-aspartate glutamate receptor antagonistic ability of 100 uM of compound was assessed from the ability to displace [3H]CPP29,30 from rat cortical membranes. The class given is cell membranes. To be noted: Membrane.
Experiment [9] addresses Glutamate NMDA receptor. The experiment is described as follows: NMDA receptor antagonistic activity was assessed in vitro by the assement of ability to inhibit glutamate-induced accumulation of [Ca2+] in cultured rat cortical neurons. The format is functional. In outline: as §5
Experiment [10] concerns the target Glutamate NMDA receptor. The experiment is described as follows: NMDA receptor antagonistic activity was assessed from the ability to displace [3H]CPP29,30 from rat cortical membranes. An outline of the steps: as §3
The subject of experiment [11] is Mus musculus. The experiment is described as follows: NMDA receptor antagonist activity of compound was demonstarted in vivo, by the inhibition of NMDA-induced lethality in mouse. The class given is functional. An outline of the steps:
as §1

The species named for experiment [12] is Mus musculus. The experiment is described as follows: NMDA receptor antagonist activity was measured as ataxia (the inability of the mice to cling to screen platform upon its inversion.). The class given is functional. In outline:
as §4

In experiment [13] the target is Glutamate NMDA receptor. The experiment is described as follows: NMDA receptor antagonistic activity was assessed in vitro by deteriming the ability to inhibit glutamate-induced accumulation of [Ca2+] in cultured rat cortical neurons. The format is functional. In outline: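 Rat (Sprague-Dawley, E18) cerebral hemisphere neurons, trypsin-dissociated, plated on poly-L-lysine at 200 000 cells/cm², used on days 14–16. Assay in serum- and Mg-free HBSS with 1.4 mM CaCl₂, pH 7.4, 37 °C. 30-min exposure to 100 µM L-glutamate (final) plus trace ⁴⁵Ca²⁺, with or without test agent. Baseline subtracted. IC50 from ≥4 half-log concentrations, ≥6 replicates each.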

Experiment [14] has as its system Mus musculus. The experiment is described as follows: NMDA receptor antagonist activity of compound was demonstarted in vivo by the inhibition of NMDA-induced lethality in mouse tested in vivo. The class given is functional. In outline:
as §1

In experiment [15] the test system is Mus musculus. The experiment is described as follows: NMDA antagonist activity was measured as ataxia (the inability of the mice to cling to screen platform upon its inversion.) tested in vivo. The format is functional. An outline of the steps:
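Ataxia was scored in CF-1 mice (22–28 g) on an inverted screen, as failure to cling when the platform was inverted. Scoring was done just before NMDA challenge (25 mg/kg, retrobulbar iv) and after retrobulbar dosing of the test agent in 0.9% saline (5 mL/kg). The result is reported as an ED50.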

Experiment [16] is filed under the species Mus musculus. The experiment is described as follows: Compound was tested for the maximum dose that protects from NMDA-induced death. The class given is functional. An outline of the steps:
as §6

The target of experiment [17] is T1, Glutamate NMDA receptor (Rattus norvegicus). The experiment is described as follows: N-methyl-D-aspartate glutamate receptorA antagonistic activity was assessed from the ability to inhibit glutamate-induced accumulation of [Ca2+] in cultured rat cortical neurons;IA means Compound was inactive up to 250 uM. The class given is functional. In outline:
as §5

Experiment [18] deals with Mus musculus. The experiment is described as follows: N-methyl-D-aspartate glutamate receptor antagonist activity of compound was demonstarted by the inhibition of NMDA-induced lethality in mouse;IA means Compound was inactive at 30 mg/kg when examined after 5 or 30 min after iv dosing. The class given is functional, organism-based. Set-up: dose 30 mg/kg. An outline of the steps:
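CF-1 mice (22–28 g) received test agent or vehicle (0.9% saline, 5 mL/kg) by retrobulbar injection 5 min before a bolus retrobulbar NMDA dose of 25 mg/kg in saline, which causes lethal seizures in untreated controls. Protection from death was scored. ED50 came from dose-response curves of at least three half-log doses with 10 mice per dose.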

In experiment [19] the test system is Mus musculus. The experiment is described as follows: N-methyl-D-aspartate glutamate receptor antagonist activity was measured as ataxia (the inability of the mice to cling to screen platform upon its inversion; IA means Compound was inactive at 30 mg/kg when examined after 5 or 30 min after iv dosing. The class given is functional, organism-based. On the set-up: dose 30 mg/kg. In outline: as §4

The target of experiment [20] is Glutamate NMDA receptor. The description is as §2. The source holds these as a separate data set.
The species entered for experiment [21] is Mus musculus. The experiment is described as follows: Compound was tested for the maximum dose that protects from NMDA-induced death in mice; Inactive. The format is functional. An outline of the steps: as §6

Results on 18 compounds are retold here after ChEMBL document CHEMBL1124644, “Exploration of phenyl-spaced 2-amino-(5-9)-phosphonoalkanoic acids as competitive N-methyl-D-aspartic acid antagonists” (J Med Chem, 1989).

The source made the active and inactive calls. The rule behind the calls is not given here.

One may read the ED50 as the dose at which the effect has come halfway, by size or by number of responders. A lower ED50 goes with an effect at a small dose. As a reminder, the IC50 is the concentration at which inhibition is half-maximal. Low readings indicate inhibition by little substance, high ones a need for much substance.

In the case of `NC(Cc1ccc(CP(=O)(O)O)cc1)C(=O)O` (stereo not drawn), the ED50 in the experiment listed under Mus musculus [1] and in the experiment listed under Mus musculus [3] was 74 mg/kg in each case. Further, the figures for the half-inhibitory concentration (IC50) on Glutamate NMDA receptor [2] and at Glutamate NMDA receptor [4] were 3.3 µM and 378 µM, respectively.
Compound `NC(Cc1ccc(P(=O)(O)O)cc1)C(=O)O` (stereo not drawn) yielded an I in experiment [5] of 10%.
On to `NC(CCCc1ccccc1CP(=O)(O)O)C(=O)O` (stereo not drawn), for which the I in experiment [5] came to 46%.
For the compound `NC(C(=O)O)c1cccc(CP(=O)(O)O)c1` (stereo not drawn), the IC50 on Glutamate NMDA receptor [6] stood at 9.3 µM. In addition, the Max dose with Mus musculus [7] was found to be 60 mg/kg.
In [5], `NC(C(=O)O)c1ccc(CCP(=O)(O)O)cc1` (stereo not drawn) had an I of 4%.
`NC(C(=O)O)c1ccc(P(=O)(O)O)cc1` (stereo not drawn): in experiment [5], the I came out at 10%.
For `NC(Cc1cccc(P(=O)(O)O)c1)C(=O)O` (stereo not drawn), the I in experiment [8] amounted to 15%.
As to `NC(C(=O)O)c1ccc(CCCP(=O)(O)O)cc1` (stereo not drawn), the I in experiment [5] amounted to 20%.
The same measure, in the same setting: the same measure for `NC(C(=O)O)c1cccc(CCP(=O)(O)O)c1` (stereo not drawn): 35%; for `NC(Cc1cccc(CP(=O)(O)O)c1)C(=O)O` (stereo not drawn): 1%.
In [8], `NC(Cc1ccccc1P(=O)(O)O)C(=O)O` (stereo not drawn) displayed an I of 3%.
`NC(Cc1cccc(CCP(=O)(O)O)c1)C(=O)O` (stereo not drawn): the I in experiment [8] was 19%.
As for `NC(C(=O)O)c1ccc(CP(=O)(O)O)cc1` (stereo not drawn), the IC50 came out at 58 µM on Glutamate NMDA receptor [9] and 1010 nM on Glutamate NMDA receptor [10]. For the same compound, the figures for the 50% effective dose (ED50) with Mus musculus [11] and in the experiment listed under Mus musculus [12] were 8 mg/kg and 19 mg/kg, respectively.
With `NC(CCc1ccccc1CP(=O)(O)O)C(=O)O` (stereo not drawn), the I in [8] worked out at 54%.
Regarding `NC(CCCCCP(=O)(O)O)C(=O)O` (stereo not drawn) [AP-7], the values for the IC50 against Glutamate NMDA receptor [13] and on Glutamate NMDA receptor [6] were 46 µM and 0.8 µM, respectively. The ED50 with Mus musculus [14] is 56 mg/kg; with Mus musculus [15] it was 17 mg/kg.
In the experiment filed under Mus musculus [16], `NC(Cc1ccccc1CCP(=O)(O)O)C(=O)O` (stereo not drawn) came in with a Max dose of 30 mg/kg. Also, the IA result (in experiment [17]; in the experiment on Mus musculus [18]; in the experiment with Mus musculus [19]) was “inactive” each time. Moreover, the IC50 at Glutamate NMDA receptor [2] is 60.9 µM.
Compound `O=C(O)C1CN(CCCP(=O)(O)O)CCN1` (stereo not drawn) had a half-inhibitory concentration (IC50) at Glutamate NMDA receptor [20] of 80 nM.
Consider `NC(C(=O)O)c1cccc(P(=O)(O)O)c1` (stereo not drawn), for which, in the experiment listed under Mus musculus [21], the Max dose was determined as 30 mg/kg. The half-maximal inhibitory concentration (IC50) at Glutamate NMDA receptor [6] came to 17.4 µM.
